The values below come from publication PMC4454367 (Environmental science & technology, 2015).

Usually EC50 stands for the midpoint of the concentration-response curve. A lower EC50 goes with an effect from little substance.

Each structure is given as a SMILES string. Values joined by “and” are separate entries in the source; they are usually repeats but may differ in a detail not shown here. Equal entries are not always repeated.

The target of data set [1] is X. laevis AHR1α. To be noted: read-out: apparent Kd; TCDD binding; cited from earlier work.
For data set [2], the target named is AHR2 from zebrafish. To be noted: TCDD binding; cited from earlier work.
The target in data set [3] is T1, X. laevis AHR1β (Xenopus laevis, UniProt Q4QY30).
T1 sequence (Q4QY30 1-834): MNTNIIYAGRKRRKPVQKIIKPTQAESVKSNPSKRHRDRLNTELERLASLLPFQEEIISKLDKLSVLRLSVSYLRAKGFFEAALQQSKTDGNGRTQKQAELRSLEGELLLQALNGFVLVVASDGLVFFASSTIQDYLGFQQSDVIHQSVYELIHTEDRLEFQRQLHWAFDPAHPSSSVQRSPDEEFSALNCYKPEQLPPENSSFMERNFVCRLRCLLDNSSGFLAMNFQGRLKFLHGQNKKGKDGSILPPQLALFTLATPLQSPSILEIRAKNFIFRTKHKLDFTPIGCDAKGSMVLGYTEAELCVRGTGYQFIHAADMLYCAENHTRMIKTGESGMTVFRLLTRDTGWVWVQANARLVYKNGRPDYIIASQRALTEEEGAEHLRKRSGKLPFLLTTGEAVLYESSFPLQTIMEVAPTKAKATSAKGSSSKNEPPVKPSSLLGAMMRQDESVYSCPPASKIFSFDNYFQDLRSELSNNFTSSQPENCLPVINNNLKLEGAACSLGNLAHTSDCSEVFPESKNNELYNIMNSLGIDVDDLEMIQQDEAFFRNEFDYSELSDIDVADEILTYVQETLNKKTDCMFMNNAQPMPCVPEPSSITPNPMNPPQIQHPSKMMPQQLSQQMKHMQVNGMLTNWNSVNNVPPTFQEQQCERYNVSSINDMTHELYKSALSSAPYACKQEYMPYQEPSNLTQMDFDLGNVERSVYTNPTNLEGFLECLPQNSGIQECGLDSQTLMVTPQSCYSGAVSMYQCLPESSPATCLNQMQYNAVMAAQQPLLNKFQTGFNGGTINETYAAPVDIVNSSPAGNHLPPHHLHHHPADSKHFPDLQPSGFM
To be noted: cited from earlier work.

Data set [4] has as its system zebrafish. The settings on record: cited from earlier work.
Data set [5] concerns tern AHR. The settings on record: tern AHR (V325, A381) vs chicken AHR (I325, S381); cited from earlier work.
The target of data set [6] is T2, A. mexicanum AHR (Ambystoma mexicanum, UniProt A0A0F6TLE0).
T2 sequence (A0A0F6TLE0 1-853): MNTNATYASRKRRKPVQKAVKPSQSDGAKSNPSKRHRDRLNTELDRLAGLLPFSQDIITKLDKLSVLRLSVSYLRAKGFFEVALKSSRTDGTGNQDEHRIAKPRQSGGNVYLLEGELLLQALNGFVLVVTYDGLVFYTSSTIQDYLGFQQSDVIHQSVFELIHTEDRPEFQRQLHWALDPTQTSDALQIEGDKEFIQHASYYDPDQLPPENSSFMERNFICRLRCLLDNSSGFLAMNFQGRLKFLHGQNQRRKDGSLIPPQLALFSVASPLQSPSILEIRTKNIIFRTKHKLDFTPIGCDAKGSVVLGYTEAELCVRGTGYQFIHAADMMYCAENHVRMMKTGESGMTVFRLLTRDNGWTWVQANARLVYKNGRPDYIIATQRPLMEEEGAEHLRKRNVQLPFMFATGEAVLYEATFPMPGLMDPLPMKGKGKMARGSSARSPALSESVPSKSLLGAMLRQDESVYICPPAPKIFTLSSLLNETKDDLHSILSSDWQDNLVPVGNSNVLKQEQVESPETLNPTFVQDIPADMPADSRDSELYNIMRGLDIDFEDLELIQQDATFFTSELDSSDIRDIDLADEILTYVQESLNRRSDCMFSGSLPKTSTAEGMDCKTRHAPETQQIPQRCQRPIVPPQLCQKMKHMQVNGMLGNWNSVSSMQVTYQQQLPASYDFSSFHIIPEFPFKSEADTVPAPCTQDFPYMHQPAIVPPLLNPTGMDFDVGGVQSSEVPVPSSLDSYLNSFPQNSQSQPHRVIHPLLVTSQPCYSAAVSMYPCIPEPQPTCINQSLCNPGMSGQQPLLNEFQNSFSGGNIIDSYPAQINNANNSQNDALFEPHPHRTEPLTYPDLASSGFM
Nature of the data set: Velocity sedimentation analysis of [3H]TCDD binding, A. mexicanum AHR. The settings on record: 2 nM [3H]TCDD, 18 h at 4°, sucrose gradients, in vitro synthesized AHR. In a few lines: (§1)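 AHR made in vitro from pCMVTNT in a rabbit reticulocyte coupled transcription/translation system, diluted 1:1 in MEDMDG buffer (pH 7.5, molybdate, glycerol, DTT), incubated 18 h at 4° with 2 nM [1,6-3H]TCDD. Run on 10–30% sucrose gradients at 65,000 rpm for 90 min with [14C]catalase marker. Fractions scintillation-counted; specific binding is peak fractions minus empty-vector lysate. Three replicates, mean ± standard error.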

Data set [7] concerns the target T1, X. laevis AHR1β. Nature of the data set: Velocity sedimentation analysis of [3H]TCDD binding, X. laevis AHR1β. To be noted: 2 nM [3H]TCDD, 18 h at 4°, sucrose gradients, in vitro synthesized AHR. Put shortly: as §1
For data set [8], the system named is chicken AHR. To be noted: TCDD binding; cited from earlier work.
In data set [9] the test system is larvae of the tiger salamander. To be noted: cited from earlier work.
Data set [10] concerns the target T2, A. mexicanum AHR. The data set is described as follows: Transactivation. The class given is cell-based.
Data set [11] concerns mouse AHR. To be noted: TCDD binding; cited from earlier work.
The target of data set [12] is T1, X. laevis AHR1β. Nature of the data set: Transactivation. The class given is cell-based.

As for `Clc1cc2c(cc1Cl)Oc1cc(Cl)c(Cl)cc1O2` [TCDD, 2,3,7,8-tetrachlorodibenzo-p-dioxin], the Kd in data set [1] was 47.2 nM; in data set [2] it was 1.1 nM; in data set [8], 0.8 nM; in data set [11] it was 2.4 nM. Besides, the “Kd (saturability of TCDD binding)” value in [3] was “unsaturable”. In addition, the LC100 entry in data set [4] is “no more than 1.55 nM”. Besides, the “TCDD affinity of tern AHR, fold lower than the chicken AHR” value in [5] is 7 fold. Also, the “Specific [3H]TCDD binding peak relative to mouse AHR or chimeric AHR” value in [6] is “one-tenth”; in data set [7], “approximately one-tenth”. Moreover, the “nominal TCDD concentrations defined as sub-lethal” value in data set [9] is “up to 3.0 μg/L and ≤ 9.3 nM”. The “EC50 of A. mexicanum AHR relative to that of the mouse:frog chimera” value in [10] (TCDD 24 h, fold greater than chimeric AHR) is given as roughly 300 fold.
As to `O=Cc1c2[nH]c3ccccc3c2cc2[nH]c3ccccc3c12` [FICZ, 6-formylindolo[3,2-b]carbazole], the figures for the 50% effective concentration (EC50) in data set [12] and in [10] were 0.14 nM and 0.45 nM, respectively. In addition, the “EC50 of axolotl AHR relative to that of the chimeric AHR” value in data set [10] (FICZ 3 h exposure, fold greater than chimeric AHR) was “about 45 fold”.
